Source: ChEMBL document CHEMBL5108061, “Lectin-Targeted Prodrugs Activated by Pseudomonas aeruginosa for Self-Destructive Antibiotic Release” (J Med Chem, 2022)
≈ marks a conversion by molar mass, not a printed value.

How the values were obtained:
[1] = target: T1, PA-I galactophilic lectin (Pseudomonas aeruginosa (strain ATCC 15692 / PAO1 / 1C / PRS 101 / LMG12228), UniProt Q05097); experiment: Competitive binding affinity to recombinant Pseudomonas aeruginosa LecA expressed in Escherichia coli BL21(DE3) incubated for 30 to 60 mins by fluorescent polarization assay
T1 sequence (Q05097 whole entry): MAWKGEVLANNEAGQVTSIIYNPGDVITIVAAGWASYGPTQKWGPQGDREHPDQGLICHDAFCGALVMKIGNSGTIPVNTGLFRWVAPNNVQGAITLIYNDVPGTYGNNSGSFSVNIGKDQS
Procedure, shortened: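 Recombinant LecA (E. coli BL21(DE3), galactosyl-sepharose purified) at 40 μM with 20 nM fluorescein-galactoside reporter in TBS/Ca pH 7.4; compounds serially diluted with 30% DMSO co-solvent, technical triplicates; 30–60 min at 22 °C; fluorescence polarization (ex 485/em 535); four-parameter fit with plateaus fixed by pNP-β-D-Gal control; ≥3 independent experiments.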

Pseudomonas aeruginosa [2] = experiment: Antibacterial activity against Pseudomonas aeruginosa PA14 assessed inhibition of bacterial growth preincubated for 3 hrs in matrix containing human blood plasma spiked with fresh LB medium in PBS followed by overnight grown bacterial culture addition incubated for 18 to 20 hrs by broth microdilution method; format: functional; conditions: time 21-23 hrs
Procedure, shortened: (§1)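 Prodrug serial dilutions in PBS/20% DMSO (1 mM to 1.9 μM) were diluted about 1:20 into matrix. Matrices: plasma 5 mL + PA14 LB-culture sterile filtrate 1 mL + PBS 4 mL; filtrate 1 mL + PBS 9 mL; PBS alone; plasma 5 mL + LB 1 mL + PBS 4 mL. Preincubation was 3 h at 37 °C, or <10 min at room temperature.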

Pseudomonas aeruginosa [3] = experiment: Antibacterial activity against Pseudomonas aeruginosa PA14 assessed inhibition of bacterial growth preincubated for 10 mins in matrix containing human blood plasma spiked with Pseudomonas aeruginosa cell culture supernatant in PBS buffer followed by overnight grown bacterial culture addition incubated for 18 to 20 hrs by broth microdilution method; format: functional; procedure, shortened: as §1
[4] = Stability of compound in human blood plasma spiked with Pseudomonas aeruginosa PA14 matrix assessed as hydrolysis of prodrug and measured upto 3 hrs by HPLC-MS/MS analysis; format: ADME, cell-free
Pseudomonas aeruginosa [5] = experiment: Antibacterial activity against Pseudomonas aeruginosa PA14 assessed inhibition of bacterial growth preincubated for 10 mins in PBS buffer followed by overnight grown bacterial culture addition incubated for 18 to 20 hrs by broth microdilution method; format: functional; procedure, shortened: as §1
Elastase [6] = target: T2, Elastase (Pseudomonas aeruginosa (strain ATCC 15692 / PAO1 / 1C / PRS 101 / LMG12228), UniProt P14756); experiment: Prodrug activation assessed as LasB-mediated drug release in Pseudomonas aeruginosa PA14 cell supernatant in presence of human blood plasma and measured for 3 hrs by HPLC-MS analysis; format: cell-free
T2 sequence (P14756 whole entry): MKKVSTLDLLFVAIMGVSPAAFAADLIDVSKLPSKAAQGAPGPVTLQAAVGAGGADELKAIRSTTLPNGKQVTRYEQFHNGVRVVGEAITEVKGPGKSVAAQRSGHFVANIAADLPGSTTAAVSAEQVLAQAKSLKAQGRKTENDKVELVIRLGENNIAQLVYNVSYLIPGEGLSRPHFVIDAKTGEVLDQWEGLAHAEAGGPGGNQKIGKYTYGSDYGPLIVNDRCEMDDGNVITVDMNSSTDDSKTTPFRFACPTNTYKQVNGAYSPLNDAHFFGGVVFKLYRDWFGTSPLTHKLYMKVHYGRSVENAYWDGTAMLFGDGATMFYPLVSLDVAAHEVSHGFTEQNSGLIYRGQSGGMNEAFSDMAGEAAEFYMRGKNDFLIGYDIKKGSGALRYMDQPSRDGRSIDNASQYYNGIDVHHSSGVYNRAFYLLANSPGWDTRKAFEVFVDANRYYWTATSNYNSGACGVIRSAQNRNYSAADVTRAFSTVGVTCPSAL

Pseudomonas aeruginosa [7] = experiment: Antibacterial activity against Pseudomonas aeruginosa PA14 assessed inhibition of bacterial growth preincubated for 3 hrs in matrix containing human blood plasma spiked with Pseudomonas aeruginosa cell culture supernatant in PBS buffer followed by overnight grown bacterial culture addition incubated for 18 to 20 hrs by broth microdilution method; format: functional; procedure, shortened: as §1
Pseudomonas aeruginosa [8] = experiment: Antibacterial activity against Pseudomonas aeruginosa PA14 assessed inhibition of bacterial growth preincubated for 3 hrs in matrix containing Pseudomonas aeruginosa cell culture supernatant in PBS buffer followed by overnight grown bacterial culture addition incubated for 18 to 20 hrs by broth microdilution method; format: functional; conditions: time 21-23 hrs; procedure, shortened: as §1
Pseudomonas aeruginosa [9] = experiment: Antibacterial activity against Pseudomonas aeruginosa PA14 assessed inhibition of bacterial growth preincubated for 3 hrs in PBS buffer followed by overnight grown bacterial culture addition incubated for 18 to 20 hrs by broth microdilution method; format: functional; conditions: time 21-23 hrs; procedure, shortened: as §1
Pseudomonas aeruginosa [10] = experiment: Antibacterial activity against Pseudomonas aeruginosa PA14 assessed inhibition of bacterial growth preincubated for 10 mins in matrix containing human blood plasma spiked with fresh LB medium in PBS followed by overnight grown bacterial culture addition incubated for 18 to 20 hrs by broth microdilution method; format: functional; procedure, shortened: as §1
[11] = target: Fucose-binding lectin PA-IIL (Pseudomonas aeruginosa (strain ATCC 15692 / DSM 22644 / CIP 104116 / JCM14847 / LMG 12228 / 1C / PRS 101 / PAO1), UniProt Q9HYN5); experiment: Competitive binding affinity to recombinant Pseudomonas aeruginosa PAO1 LecB expressed in Escherichia coli BL21(DE3) incubated for 4 to 8 hrs by fluorescent polarization assay
Sequence of Fucose-binding lectin PA-IIL (Q9HYN5 whole entry): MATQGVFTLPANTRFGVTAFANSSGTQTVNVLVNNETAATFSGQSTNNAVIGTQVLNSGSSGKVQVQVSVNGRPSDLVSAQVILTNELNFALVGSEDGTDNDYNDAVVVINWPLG

Pseudomonas aeruginosa [12] = experiment: Antibacterial activity against Pseudomonas aeruginosa PA14 assessed inhibition of bacterial growth preincubated for 3 hrs in matrix containing 50% human blood plasma and 10% Pseudomonas aeruginosa cell culture supernatant in PBS followed by overnight grown bacterial culture addition incubated for 18 to 20 hrs by broth microdilution method; format: functional; conditions: time 21-23 hrs; procedure, shortened: as §1
Elastase [13] = target: T2, Elastase; experiment: Prodrug activation assessed as LasB- mediated drug release in Pseudomonas aeruginosa PA14 cell supernatant and measured after 24 hrs by HPLC-MS analysis
Pseudomonas aeruginosa [14] = experiment: Antibacterial activity against Pseudomonas aeruginosa PA14 assessed inhibition of bacterial growth incubated for 18 to 20 hrs by broth microdilution method; format: functional; conditions: time 18-20 hrs
Procedure, shortened: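 Broth microdilution per EUCAST in Müller-Hinton broth II, no matrix preincubation. […] Inoculum from overnight LB-agar colonies adjusted to OD600 0.08–0.13, diluted 1:100, final 5 × 10^5 cfu/mL.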

[15] = Stability in human plasma assessed as half life at 1 uM and measured upto 240 mins by HPLC-MS/MS analysis; format: ADME, cell-free; conditions: 4 h
Procedure, shortened: (§2)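 Compound at 1 μM final in prewarmed mouse or human plasma (pH 7.4), 37 °C, sampled at 0–240 min; extracted with acetonitrile containing caffeine internal standard; HPLC-MS/MS, peak area normalized to internal standard and time 0; procaine and procainamide controls; ≥3 independent repeats.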

A549 = experiment: Cytotoxicity against human A549 cells assessed as reduction in cell viability incubated for 24 hrs by MTT assay
[16] = Protein binding in human plasma at 1 uM incubated for incubated for 2 hrs by HPLC-MS/MS analysis; format: ADME, cell-free
Procedure, shortened: (§3)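 Rapid equilibrium dialysis; compound at 1 μM final in pooled CD-1 mouse plasma or pooled mixed-gender human plasma, dialysed against buffer; naproxen as high-binding control.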

[17] = Stability in mouse plasma assessed as half life at 1 uM and measured upto 240 mins by HPLC-MS/MS analysis; format: ADME, cell-free; conditions: 4 h; procedure, shortened: as §2
[18] = Protein binding in CD-1 mouse plasma at 1 uM incubated for incubated for 2 hrs by HPLC-MS/MS analysis; format: ADME, cell-free; procedure, shortened: as §3
[19] = Drug uptake in human A549 cells assessed as intracellular accumulation at 10 ug/ml incubated for 15 to 60 mins by HPLC-MS/MS analysis; format: ADME, cell-based; conditions: time 15-60 min, dose 10 µg/ml
Procedure, shortened: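 A549 cells grown to 95% confluence in DMEM/10% FCS, exposed to 10 μg/mL compound for 15, 30 and 60 min at 37 °C; washed twice with PBS, lysed in MeOH; medium, washes and extracts extracted with MeOH containing caffeine internal standard and quantified by HPLC-MS/MS against calibration/QC samples; technical duplicates, two biological replicates.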

| SMILES | IC50 [1] [µM] | MIC (Pseudomonas aeruginosa [2]) [µM] | MIC (Pseudomonas aeruginosa [3]) [µM] | Stability [4] | MIC (Pseudomonas aeruginosa [5]) [µM] | Drug metabolism (Elastase [6]) | MIC (Pseudomonas aeruginosa [7]) [µM] | MIC (Pseudomonas aeruginosa [8]) [µM] | MIC (Pseudomonas aeruginosa [9]) [µM] | MIC (Pseudomonas aeruginosa [10]) [µM] | IC50 [11] [µM] | MIC (Pseudomonas aeruginosa [12]) [µM] | Drug metabolism (Elastase [13]) | MIC (Pseudomonas aeruginosa [14]) [µM] | t1/2 [15] [h] | IC50 (A549) [µM] | PPB [16] [%] | t1/2 [17] [h] | PPB [18] [%] | Drug uptake [19] [ng/mL] |
| --- | --- | --- | --- | --- | --- | --- | --- | --- | --- | --- | --- | --- | --- | --- | --- | --- | --- | --- | --- | --- |
| O=[N+]([O-])c1ccc(O[C@@H]2O[C@H](CO)[C@H](O)[C@H](O)[C@H]2O)cc1 | 61.9 |  |  |  |  |  |  |  |  |  |  |  |  |  |  |  |  |  |  |  |
| CC(C)C[C@H](NC(=O)CNC(=O)[C@H](C)NC(=O)c1ccc(S(=O)(=O)NC[C@H]2O[C@@H](C)[C@@H](O)[C@@H](O)[C@@H]2O)cc1)C(=O)N[C@@H](C)C(=O)N1CCN(c2cc3c(cc2F)c(=O)c(C(=O)O)cn3C2CC2)CC1 |  | ≥ 25 | ≥ 25 | Stable | > 25 | Metabolite_Notdetected | ≥ 25 | ≥ 25 | > 25 | ≥ 25 | 4.63 | ≥ 25 |  |  |  |  |  |  |  |  |
| CC(C)C[C@H](N)C(=O)N[C@@H](C)C(=O)N[C@H]1CCN(c2cc3c(cc2F)c(=O)c(C(=O)O)cn3C2CC2)C1 |  |  |  |  |  |  |  |  |  |  |  |  | Metabolite_Notdetected | 58 (≈ 29.9 µg/mL) |  |  |  |  |  |  |
| CC(C)C[C@H](NC(=O)CNC(=O)[C@H](C)NC(=O)c1ccc(S[C@@H]2O[C@H](CO)[C@H](O)[C@H](O)[C@H]2O)cc1)C(=O)N[C@@H](C)C(=O)N[C@H]1CCN(c2cc3c(cc2F)c(=O)c(C(=O)O)cn3C2CC2)C1 | 29.8 | 0.78 (≈ 0.735 µg/mL) | 0.195 (≈ 0.184 µg/mL) | Stable | > 25 | Metabolite_Detected | 0.78 (≈ 0.735 µg/mL) | 0.195 (≈ 0.184 µg/mL) | > 25 | ≥ 25 |  | 0.1 (≈ 0.0942 µg/mL) |  |  | > 4 | 21.7 | 97.2 | > 4 | 74 |  |
| CC(C)C[C@H](N)C(=O)N[C@@H](C)C(=O)NC[C@H]1CCN(c2cc3c(cc2F)c(=O)c(C(=O)O)cn3C2CC2)C1 |  |  |  |  |  |  |  |  |  |  |  |  |  | 28 (≈ 14.8 µg/mL) |  |  |  |  |  |  |
| NC[C@@H]1CCN(c2cc3c(cc2F)c(=O)c(C(=O)O)cn3C2CC2)C1 |  |  |  |  |  |  |  |  |  |  |  |  |  | 0.29 (≈ 0.1 µg/mL) |  |  |  |  |  |  |
| CC(C)C[C@H](NC(=O)CNC(=O)[C@H](C)NC(=O)c1ccc(S[C@@H]2O[C@H](CO)[C@H](O)[C@H](O)[C@H]2O)cc1)C(=O)N[C@@H](C)C(=O)NC[C@@H]1CCN(c2cc3c(cc2F)c(=O)c(C(=O)O)cn3C2CC2)C1 | 28 | 12.5 (≈ 12 µg/mL) | 3.13 (≈ 2.99 µg/mL) | Stable | > 25 | Metabolite_Detected | 1.56 (≈ 1.49 µg/mL) | 1.56 (≈ 1.49 µg/mL) | > 25 | > 25 |  | 1.56 (≈ 1.49 µg/mL) |  |  |  |  |  |  |  |  |
| CC(C)C[C@H](NC(=O)CNC(=O)[C@H](C)NC(=O)c1ccc(S[C@@H]2O[C@H](CO)[C@H](O)[C@H](O)[C@H]2O)cc1)C(=O)N[C@@H](C)C(=O)N1CCN(c2cc3c(cc2F)c(=O)c(C(=O)O)cn3C2CC2)CC1 | 31.7 | ≥ 25 | ≥ 25 | Stable | > 25 | Metabolite_Notdetected | ≥ 25 | ≥ 25 | > 25 | > 25 |  | ≥ 25 |  |  |  |  |  |  |  |  |
| CC(C)C[C@H](NC(=O)CNC(=O)[C@H](C)NC(=O)c1ccc(S(=O)(=O)NC[C@H]2O[C@@H](C)[C@@H](O)[C@@H](O)[C@@H]2O)cc1)C(=O)N[C@@H](C)C(=O)N[C@H]1CCN(c2cc3c(cc2F)c(=O)c(C(=O)O)cn3C2CC2)C1 |  | 0.78 (≈ 0.77 µg/mL) | 0.78 (≈ 0.77 µg/mL) | Stable | > 25 | Metabolite_Detected | 1.56 (≈ 1.54 µg/mL) | 0.39 (≈ 0.385 µg/mL) | > 25 | ≥ 25 | 3.59 | 0.1 (≈ 0.0987 µg/mL) |  |  | 2.25 | > 50 | 51.1 | 1.23 | 30.1 | 55 |
| CC(C)C[C@H](NC(=O)CNC(=O)[C@H](C)NC(=O)c1ccc(S(=O)(=O)NC[C@H]2O[C@@H](C)[C@@H](O)[C@@H](O)[C@@H]2O)cc1)C(=O)N[C@@H](C)C(=O)NC[C@@H]1CCN(c2cc3c(cc2F)c(=O)c(C(=O)O)cn3C2CC2)C1 |  | 12.5 (≈ 12.5 µg/mL) | 3.13 (≈ 3.13 µg/mL) | Stable | > 25 | Metabolite_Detected | 3.13 (≈ 3.13 µg/mL) | 1.56 (≈ 1.56 µg/mL) | > 25 | ≥ 25 | 4.29 | 1.56 (≈ 1.56 µg/mL) |  |  |  |  |  |  |  |  |
| O=C(O)c1cn(C2CC2)c2cc(N3CCNCC3)c(F)cc2c1=O [CIPROFLOXACIN] |  | 0.156 (≈ 0.0517 µg/mL) | 0.25 (≈ 0.0828 µg/mL) |  | 0.125 (≈ 0.0414 µg/mL) |  |  |  | 0.125 (≈ 0.0414 µg/mL) | 0.156 (≈ 0.0517 µg/mL) |  | 0.156 (≈ 0.0517 µg/mL) |  | 0.125 (≈ 0.0414 µg/mL) |  |  |  |  |  |  |
